Among the data in ChEMBL document CHEMBL4311951, “Potent and Preferential Degradation of CDK6 via Proteolysis Targeting Chimera Degraders” (J Med Chem, 2019) are Activity, IC50 and DC50 values, retold here.

The source made the active and inactive calls. No cut-off for these calls is given here.

The subject of data set [1] is RPMI-8226. The data set can be described thus: Antiproliferative activity against human RPMI8226 cells after 84 hrs by CCK8 assay. It counts as functional, cell-based. Summed up:
(§1)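 Suspension haematopoietic lines seeded in triplicate in 96-well plates; drug stock added immediately to the final concentrations. After 84 h culture, CCK-8 reagent added and absorbance at OD450 nm read after 2 h incubation.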
A general note: Tetrazolium assays rely on reduction of a dye to a coloured formazan, in cell work by metabolically active cells.

Data set [2] has as its target Protein cereblon/Cyclin-dependent kinase 5 (Homo sapiens, UniProt Q00535+Q96SW2). The data set can be described thus: Induction of CRBN-mediated CDK5 degradation in human U251 cells at 500 nM after 4 hrs by […]. Format: cell-based. The conditions noted are these: 0.5 µM. Summed up:
(§2)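 U251 cells grown to 70–80% confluency, exposed to 500 nM degrader or DMSO for 4 h. Harvested by trypsinization, washed in cold PBS, lysed in RIPA on ice 30 min. Lysates BCA-quantified, acetone-precipitated, TMT-labelled and analysed by MS2 quantitation.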

The test system of data set [3] is MCF7. The data set can be described thus: Antiproliferative activity against palbociclib-resistant human MCF7 cells with CDK6 gene amplification after 6 days by alamarBlue assay. Format: functional, cell-based. Summed up:
(§3)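 Parental or palbociclib-resistant MCF-7 cells (CDK6-N2 or FAT1 knockout) exposed to serial concentrations of degrader for 6 days, then viability determined.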
On the technique in general: Resazurin is reduced to fluorescent resorufin, in cell work by metabolically active cells.

In data set [4] the target is Protein cereblon/Cyclin-dependent kinase 1 (Homo sapiens, UniProt P06493+Q96SW2). Kind of data set: Induction of CRBN-mediated CDK1 degradation in human U251 cells at 500 nM after 4 hrs […]. The conditions noted are these: 0.5 µM. Format: cell-based. An outline of the steps:
as §2

Data set [5] concerns the target Protein cereblon/Cyclin-dependent kinase 2 (Homo sapiens, UniProt P24941+Q96SW2). The data set can be described thus: Induction of CRBN-mediated CDK2 degradation in human U251 cells at 500 nM after 4 hrs by immunoblot analysis. Format: cell-based. The note with it: 0.5 µM. On the technique in general: A western blot detects proteins with antibodies after separation by electrophoresis.

Data set [6] in a line: Antiproliferative activity against human Mino cells after 84 hrs by CCK8 assay. Format: functional, cell-based. An outline of the steps:
as §1

In data set [7] the test system is THP-1. Kind of data set: Antiproliferative activity against human THP1 cells after 84 hrs by CCK8 assay. Format: functional, cell-based. Summed up: as §1
In data set [8] the test system is JeKo-1. Kind of data set: Antiproliferative activity against human JeKo1 cells after 84 hrs by CCK8 assay. It counts as functional, cell-based. An outline of the steps: as §1
In data set [9] the target is Protein cereblon/Dual specificity mitogen-activated protein kinase kinase 1 (Homo sapiens, UniProt Q02750+Q96SW2). Kind of data set: Induction of CRBN-mediated MEK1 degradation in human U251 cells at 500 nM after 4 hrs by immunoblot analysis. The note with it: 0.5 µM. Format: cell-based.
Sequence of Protein cereblon/Dual specificity mitogen-activated protein kinase kinase 1 (Q02750 whole entry): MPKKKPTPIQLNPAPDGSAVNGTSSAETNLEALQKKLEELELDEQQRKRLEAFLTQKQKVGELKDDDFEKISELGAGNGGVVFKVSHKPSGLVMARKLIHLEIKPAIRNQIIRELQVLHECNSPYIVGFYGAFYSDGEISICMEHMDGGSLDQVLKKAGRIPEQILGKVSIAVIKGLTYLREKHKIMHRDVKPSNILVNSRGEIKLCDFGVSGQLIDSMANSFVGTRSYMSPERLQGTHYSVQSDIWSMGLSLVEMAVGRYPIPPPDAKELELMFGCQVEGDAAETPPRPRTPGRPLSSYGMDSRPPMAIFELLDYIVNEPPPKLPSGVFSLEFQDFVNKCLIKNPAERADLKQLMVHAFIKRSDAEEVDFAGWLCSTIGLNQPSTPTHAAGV
Sequence of Protein cereblon/Dual specificity mitogen-activated protein kinase kinase 1 (Q96SW2 whole entry): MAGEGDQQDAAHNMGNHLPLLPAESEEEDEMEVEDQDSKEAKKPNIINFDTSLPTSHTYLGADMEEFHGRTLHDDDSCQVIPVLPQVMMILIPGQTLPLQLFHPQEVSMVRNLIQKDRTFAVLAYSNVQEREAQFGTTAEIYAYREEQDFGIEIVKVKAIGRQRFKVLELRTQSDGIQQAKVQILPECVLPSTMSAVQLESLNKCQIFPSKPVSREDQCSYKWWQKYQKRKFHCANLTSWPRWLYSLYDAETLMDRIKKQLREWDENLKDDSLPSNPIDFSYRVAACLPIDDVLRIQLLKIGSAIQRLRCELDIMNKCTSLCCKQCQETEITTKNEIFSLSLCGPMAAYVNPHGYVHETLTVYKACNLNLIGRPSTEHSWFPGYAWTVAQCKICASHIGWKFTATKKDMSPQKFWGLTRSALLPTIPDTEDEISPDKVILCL
The target in data set [10] is Protein cereblon/Cyclin-dependent kinase 6 (Homo sapiens, UniProt Q00534+Q96SW2). The data set can be described thus: Induction of CRBN-mediated CDK6 degradation in human U251 cells after 24 hrs by immunoblot analysis. Format: cell-based.
Sequence of Protein cereblon/Cyclin-dependent kinase 6 (Q00534 whole entry): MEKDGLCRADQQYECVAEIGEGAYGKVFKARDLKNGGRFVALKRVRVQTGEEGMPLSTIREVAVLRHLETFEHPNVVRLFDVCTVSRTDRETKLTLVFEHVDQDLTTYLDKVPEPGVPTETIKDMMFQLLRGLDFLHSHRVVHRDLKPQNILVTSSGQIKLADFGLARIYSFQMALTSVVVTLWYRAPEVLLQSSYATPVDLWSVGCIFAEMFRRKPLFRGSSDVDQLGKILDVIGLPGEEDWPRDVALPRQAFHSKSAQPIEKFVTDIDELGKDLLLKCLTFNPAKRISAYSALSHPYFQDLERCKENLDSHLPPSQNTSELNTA
Sequence of Protein cereblon/Cyclin-dependent kinase 6 (Q96SW2 whole entry): as the sequence (Q96SW2 whole entry) above
In data set [11] the test system is HL-60. The data set can be described thus: Antiproliferative activity against human HL60 cells after 84 hrs by CCK8 assay. It counts as functional, cell-based. An outline of the steps:
as §1

For data set [12], the system named is MM1.S. Kind of data set: Antiproliferative activity against human MM1S cells after 84 hrs by CCK8 assay. Format: functional, cell-based. Summed up:
as §1

The target of data set [13] is Protein cereblon/Cyclin-dependent kinase 9 (Homo sapiens, UniProt P50750+Q96SW2). The data set can be described thus: Induction of CRBN-mediated CDK9 degradation in human U251 cells at 500 nM after 4 hrs […]. Format: cell-based. The note with it: 0.5 µM. An outline of the steps: as §2
Sequence of Protein cereblon/Cyclin-dependent kinase 9 (P50750 whole entry): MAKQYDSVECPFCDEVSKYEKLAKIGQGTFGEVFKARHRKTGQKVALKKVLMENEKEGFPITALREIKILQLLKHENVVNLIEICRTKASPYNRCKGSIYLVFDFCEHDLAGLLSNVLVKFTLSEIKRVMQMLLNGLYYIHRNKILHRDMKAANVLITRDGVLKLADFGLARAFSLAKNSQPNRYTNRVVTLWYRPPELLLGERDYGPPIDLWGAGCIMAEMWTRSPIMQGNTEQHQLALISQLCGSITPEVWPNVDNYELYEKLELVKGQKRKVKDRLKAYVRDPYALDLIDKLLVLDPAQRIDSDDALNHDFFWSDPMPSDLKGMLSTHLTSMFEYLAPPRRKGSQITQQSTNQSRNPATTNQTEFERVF
Sequence of Protein cereblon/Cyclin-dependent kinase 9 (Q96SW2 whole entry): as the sequence (Q96SW2 whole entry) above
Data set [14] concerns the target Protein cereblon/Cyclin-dependent kinase 4 (Homo sapiens, UniProt P11802+Q96SW2). Kind of data set: Induction of CRBN-mediated CDK4 degradation in human U251 cells after 24 hrs by immunoblot analysis. Format: cell-based.
In data set [15] the target is Protein cereblon/G1/S-specific cyclin-D1 (Homo sapiens, UniProt P24385+Q96SW2). The data set can be described thus: Induction of CRBN-mediated CCND1 degradation in human U251 cells at 500 nM after 4 hrs by […]. Format: cell-based. The conditions noted are these: 0.5 µM. Summed up:
as §2

The subject of data set [16] is MCF7. Kind of data set: Antiproliferative activity against Fat1 knockout human MCF7 cells after 6 days by alamarBlue assay. Format: functional, cell-based. Summed up:
as §3

Data set [17] addresses Protein cereblon/Epidermal growth factor receptor (Homo sapiens, UniProt P00533+Q96SW2). The data set can be described thus: Induction of CRBN-mediated EGFR degradation in human U251 cells at 500 nM after 4 hrs […]. It counts as cell-based. The note with it: 0.5 µM. An outline of the steps: as §2

Sequence of Protein cereblon/Cyclin-dependent kinase 5 (Q00535 whole entry): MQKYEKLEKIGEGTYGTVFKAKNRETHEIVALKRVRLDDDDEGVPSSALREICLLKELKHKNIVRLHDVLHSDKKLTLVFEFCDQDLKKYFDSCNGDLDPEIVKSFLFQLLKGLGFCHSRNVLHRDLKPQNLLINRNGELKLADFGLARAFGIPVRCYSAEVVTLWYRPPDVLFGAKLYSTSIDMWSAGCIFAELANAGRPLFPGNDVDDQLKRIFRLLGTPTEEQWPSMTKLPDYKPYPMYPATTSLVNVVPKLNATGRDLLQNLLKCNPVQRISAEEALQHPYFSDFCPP
Sequence of Protein cereblon/Cyclin-dependent kinase 5 (Q96SW2 whole entry): as the sequence (Q96SW2 whole entry) above
Sequence of Protein cereblon/Epidermal growth factor receptor (P00533 whole entry): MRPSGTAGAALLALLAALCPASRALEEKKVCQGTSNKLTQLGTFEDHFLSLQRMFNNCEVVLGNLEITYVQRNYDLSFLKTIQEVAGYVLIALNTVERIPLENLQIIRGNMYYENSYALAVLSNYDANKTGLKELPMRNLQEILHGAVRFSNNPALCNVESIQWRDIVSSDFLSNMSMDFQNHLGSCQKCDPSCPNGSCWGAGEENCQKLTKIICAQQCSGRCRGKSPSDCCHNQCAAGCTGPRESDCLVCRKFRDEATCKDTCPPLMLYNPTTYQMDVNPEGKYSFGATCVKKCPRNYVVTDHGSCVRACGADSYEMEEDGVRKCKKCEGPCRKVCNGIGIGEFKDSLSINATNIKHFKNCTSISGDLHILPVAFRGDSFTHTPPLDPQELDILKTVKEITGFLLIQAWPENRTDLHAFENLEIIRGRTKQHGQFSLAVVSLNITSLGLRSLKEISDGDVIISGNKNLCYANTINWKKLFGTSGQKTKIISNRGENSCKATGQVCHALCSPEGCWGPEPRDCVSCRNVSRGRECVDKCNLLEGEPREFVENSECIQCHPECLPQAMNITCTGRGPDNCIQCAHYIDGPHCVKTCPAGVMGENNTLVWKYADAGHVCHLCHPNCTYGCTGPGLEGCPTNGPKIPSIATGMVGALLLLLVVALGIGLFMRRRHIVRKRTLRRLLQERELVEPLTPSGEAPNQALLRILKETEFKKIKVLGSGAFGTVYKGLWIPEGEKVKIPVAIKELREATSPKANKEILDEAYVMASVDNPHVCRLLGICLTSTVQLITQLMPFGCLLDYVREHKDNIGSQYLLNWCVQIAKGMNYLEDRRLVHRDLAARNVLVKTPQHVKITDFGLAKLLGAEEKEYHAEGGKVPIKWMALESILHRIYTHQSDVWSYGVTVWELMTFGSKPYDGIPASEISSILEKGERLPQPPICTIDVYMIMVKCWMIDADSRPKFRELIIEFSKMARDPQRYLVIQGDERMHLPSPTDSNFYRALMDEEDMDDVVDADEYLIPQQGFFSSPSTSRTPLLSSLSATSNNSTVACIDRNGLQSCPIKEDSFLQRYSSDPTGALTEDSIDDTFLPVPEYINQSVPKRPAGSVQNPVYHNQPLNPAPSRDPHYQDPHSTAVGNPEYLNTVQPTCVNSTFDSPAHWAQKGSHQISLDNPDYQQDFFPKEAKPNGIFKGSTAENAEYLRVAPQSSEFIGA
Sequence of Protein cereblon/Epidermal growth factor receptor (Q96SW2 whole entry): as the sequence (Q96SW2 whole entry) above
Sequence of Protein cereblon/Cyclin-dependent kinase 1 (P06493 whole entry): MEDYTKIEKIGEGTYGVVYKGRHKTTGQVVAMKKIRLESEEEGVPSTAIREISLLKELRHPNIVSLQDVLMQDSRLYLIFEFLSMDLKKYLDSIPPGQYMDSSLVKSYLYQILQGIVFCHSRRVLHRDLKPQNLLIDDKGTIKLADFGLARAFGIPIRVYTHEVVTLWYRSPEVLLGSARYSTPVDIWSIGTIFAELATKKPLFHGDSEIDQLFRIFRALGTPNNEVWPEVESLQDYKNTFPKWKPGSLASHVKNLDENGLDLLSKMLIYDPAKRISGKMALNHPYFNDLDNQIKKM
Sequence of Protein cereblon/Cyclin-dependent kinase 1 (Q96SW2 whole entry): as the sequence (Q96SW2 whole entry) above
Sequence of Protein cereblon/Cyclin-dependent kinase 4 (P11802 whole entry): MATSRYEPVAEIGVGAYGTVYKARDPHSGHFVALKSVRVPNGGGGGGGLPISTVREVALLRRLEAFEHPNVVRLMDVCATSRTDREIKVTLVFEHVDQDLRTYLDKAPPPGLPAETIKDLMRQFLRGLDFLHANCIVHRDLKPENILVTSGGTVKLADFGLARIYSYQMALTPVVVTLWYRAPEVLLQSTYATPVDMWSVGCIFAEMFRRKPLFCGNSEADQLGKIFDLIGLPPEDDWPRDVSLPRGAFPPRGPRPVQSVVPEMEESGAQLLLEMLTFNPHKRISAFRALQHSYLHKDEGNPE
Sequence of Protein cereblon/Cyclin-dependent kinase 4 (Q96SW2 whole entry): as the sequence (Q96SW2 whole entry) above
Sequence of Protein cereblon/G1/S-specific cyclin-D1 (P24385 whole entry): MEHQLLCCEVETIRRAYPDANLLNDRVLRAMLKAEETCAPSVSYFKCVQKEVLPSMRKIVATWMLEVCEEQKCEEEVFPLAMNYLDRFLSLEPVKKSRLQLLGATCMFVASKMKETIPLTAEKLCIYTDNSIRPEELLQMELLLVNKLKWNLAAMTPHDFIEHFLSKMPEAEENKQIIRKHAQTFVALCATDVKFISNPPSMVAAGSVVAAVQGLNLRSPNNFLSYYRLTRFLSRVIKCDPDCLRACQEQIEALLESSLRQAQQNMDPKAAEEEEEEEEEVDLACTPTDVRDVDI
Sequence of Protein cereblon/G1/S-specific cyclin-D1 (Q96SW2 whole entry): as the sequence (Q96SW2 whole entry) above

With `CC(=O)c1c(C)c2cnc(Nc3ccc(N4CCN(Cc5cn(CCOCCNc6cccc7c6C(=O)N(C6CCC(=O)NC6=O)C7=O)nn5)CC4)cn3)nc2n(C2CCCC2)c1=O` (configuration not stated), the result in [1], in [3], in data set [7], in data set [8], in data set [11] and in data set [16] was Active. Further, the Activity result in [2], in data set [4], in data set [5], in [9], in [13] and in [15] was “Not Active” throughout. Moreover, in [17], the Activity result is “Not Active”. Moreover, the IC50 (usually the point on the concentration scale where inhibition reaches its midpoint) in data set [6] turned out to be 8 nM; in data set [12] it was 10 nM. Further, the DC50 (usually the concentration giving 50% degradation) in [10] was 2.1 nM; in data set [14], 150 to 180 nM.
